Results reported in ChEMBL document CHEMBL3758168, “Hybrid triazoles: Design and synthesis as potential dual inhibitor of growth and efflux inhibition in tuberculosis” (Eur J Med Chem, 2016).
Converted amounts (≈) assume the structure as drawn.

Tests used:
Assay type in all cases: functional
[1] = test system: Mycolicibacterium smegmatis; test: Anti-tubercular activity against Mycobacterium smegmatis MC2 155 ATCC 700084 after 3 days by microdilution method; conditions: MC2 155 ATCC 700084, 72 h
Outline: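 M. smegmatis mc2155 grown in MB7H9 + 10% OADC at 37 °C with shaking to OD600 0.8. Inoculum set to 0.5 McFarland, diluted 1:100, and mixed 1:1 with two-fold serial dilutions in MB7H9. Plates incubated 3 days at 37 °C with growth and sterility controls. MIC taken as the lowest concentration with no visible growth.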

[2] = test system: Mycobacterium tuberculosis; test: Antibacterial activity against Mycobacterium tuberculosis H37Rv ATCC 27294T assessed as isoniazid MIC at 256 ug/ml after 7 days by microdilution checkerboard assay; conditions: 168 h
Outline: (§1)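 Two-dimensional checkerboard in H37Rv at 10^5 CFU/ml in MB7H9/OADC. Partner drug (amikacin, EtBr, isoniazid, ofloxacin or rifampin) two-fold serially diluted across columns 3-11. Test compound two-fold serially diluted down rows 2-6. Plates incubated 7 days at 37 °C, then MTT added overnight. […] Run in triplicate.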

[3] = test system: Mycobacterium tuberculosis; test: Antibacterial activity against Mycobacterium tuberculosis H37Rv ATCC 27294T assessed as ethidium bromide MIC at 256 ug/ml after 7 days by microdilution checkerboard assay; conditions: 168 h; outline: as §1
[4] = test system: Mycobacterium tuberculosis; test: Antibacterial activity against Mycobacterium tuberculosis H37Rv ATCC 27294T assessed as ethidium bromide MIC at 128 ug/ml after 7 days by microdilution checkerboard assay; conditions: 168 h; outline: as §1
[5] = test system: Mycobacterium tuberculosis; test: Antibacterial activity against Mycobacterium tuberculosis H37Rv ATCC 27294T assessed as ofloxacin MIC at 32 ug/ml after 7 days by microdilution checkerboard assay; conditions: 168 h; outline: as §1
[6] = test system: Mycobacterium tuberculosis; test: Antibacterial activity against Mycobacterium tuberculosis H37Rv ATCC 27294T assessed as ofloxacin MIC at 4 ug/ml after 7 days by microdilution checkerboard assay; conditions: 168 h; outline: as §1
[7] = test system: Mycobacterium tuberculosis; test: Antibacterial activity against Mycobacterium tuberculosis H37Rv ATCC 27294T assessed as ofloxacin MIC at 8 ug/ml after 7 days by microdilution checkerboard assay; conditions: 168 h; outline: as §1
[8] = test system: Mycobacterium tuberculosis; test: Antibacterial activity against Mycobacterium tuberculosis H37Rv ATCC 27294T assessed as ofloxacin MIC at 16 ug/ml after 7 days by microdilution checkerboard assay; conditions: 168 h; outline: as §1
[9] = test system: Mycobacterium tuberculosis; test: Antibacterial activity against Mycobacterium tuberculosis H37Rv ATCC 27294T assessed as amikacin MIC at 4 ug/ml after 7 days by microdilution checkerboard assay; conditions: 168 h; outline: as §1
[10] = test system: Mycobacterium tuberculosis; test: Anti-tubercular activity against Mycobacterium tuberculosis H37Rv ATCC 27294T after 7 days by mircodilution method; conditions: 168 h
Outline: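 H37Rv grown static in MB7H9 + 10% OADC at 37 °C to OD600 0.8, then diluted to about 10^5 cells/ml. Mixed 1:1 with two-fold serial dilutions in MB7H9/OADC and incubated 7 days at 37 °C. MTT added to final 2.5% and plates incubated overnight. MIC is the lowest concentration with no colour change. Run in triplicate.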

[11] = test system: Mycobacterium tuberculosis; test: Antibacterial activity against Mycobacterium tuberculosis H37Rv ATCC 27294T assessed as rifampin MIC at 256 ug/ml after 7 days by microdilution checkerboard assay; conditions: 168 h
Outline: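 M. tuberculosis H37Rv grown in MB7H9 + 10% OADC at 37 °C to OD600 0.8; plates inoculated at 10^5 CFU/ml. Rifampicin two-fold serially diluted across columns, test compound two-fold diluted down rows (two-dimensional checkerboard). Sealed, 37 °C for seven days, then MTT added and incubated overnight. MIC read as no colour change. Triplicate.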

In the case of COc1ccc(CCN(C)CCCC(C#N)(c2ccc(OC)c(OC)c2)C(C)C)cc1OC (stereo unspecified), the MIC [1] is reported as 776 µg/mL (≈ 1710 µM), the MIC [2] is reported as 0.0125 µg/mL and the MIC [3] is reported as 0.781 µg/mL. It also gave an MIC [4] of 3.12 µg/mL, an MIC [5] of 2 µg/mL and an MIC [6] of 2 µg/mL. For the same compound, the MIC [7] was 2 µg/mL, the MIC [8] was 2 µg/mL and the MIC [9] was 2 µg/mL. The MIC [10] was 128 µg/mL (≈ 282 µM) and the MIC [11] was 0.125 µg/mL.
